Reference: ChEMBL document CHEMBL1124568, “2,4-Diamino-5-benzylpyrimidines as antibacterial agents. 13. Some alkenyl derivatives with high in vitro activity against anaerobic organisms” (J Med Chem, 1989)
Values after ≈ are worked out from the molar mass of the structure shown.

Key:
[1] = tested on: Proteus vulgaris; assay: Antibacterial (Proteus vulgaris CN329) activity compared to trimethoprim.; type: functional
Method in brief: (§1)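 Each MIC is divided by the MIC of trimethoprim run alongside. Serial dilutions were normally 0.1, 0.3, 1, 3, 10, etc., and occasionally 1, 5 and 10. For E. coli the value is the average over six strains.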

[2] = tested on: Klebsiella aerogenes; assay: Antibacterial (Enterobacter aerogenes 2201/86) activity compared to trimethoprim.; type: functional; method in brief: as §1
[3] = target: T1, Dihydrofolate reductase (Rattus norvegicus, UniProt Q920D2); assay: In vitro inhibition of rat liver dihydrofolate reductase.; settings: read-out: I50
T1 sequence (Q920D2 whole entry): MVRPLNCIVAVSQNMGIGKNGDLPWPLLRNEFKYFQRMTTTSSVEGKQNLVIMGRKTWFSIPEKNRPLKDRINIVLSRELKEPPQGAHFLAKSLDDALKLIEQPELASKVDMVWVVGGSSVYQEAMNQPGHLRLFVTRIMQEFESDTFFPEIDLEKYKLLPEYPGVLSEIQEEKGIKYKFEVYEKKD

[4] = tested on: Mycolicibacterium smegmatis; assay: Antibacterial (Mycobacterium smegmatis S3254) activity compared to trimethoprim.; type: functional; method in brief: as §1
[5] = tested on: Clostridioides difficile; assay: Ratio of antibacterial (Clostridium difficile) activities compared to that of trimethoprim and metronidazole; type: functional
[6] = tested on: Serratia marcescens; assay: Antibacterial (Serratia marcescens CN2398) activity compared to trimethoprim.; type: functional; method in brief: as §1
[7] = tested on: Shigella flexneri; assay: Antibacterial (Shigella flexneri CN6007) activity compared to trimethoprim.; type: functional; method in brief: as §1
[8] = tested on: Bacteroides thetaiotaomicron; assay: Ratio of antibacterial (Bacteroides thetaiotaomicron) activities compared to that of trimethoprim and metronidazole; type: functional
[9] = tested on: Escherichia coli; assay: Antibacterial (Escherichia coli) activity compared to trimethoprim.; type: functional; method in brief: as §1
[10] = tested on: Klebsiella pneumoniae; assay: Antibacterial (Klebsiella pneumoniae CN3632) activity compared to trimethoprim.; type: functional; method in brief: as §1
[11] = tested on: Streptococcus pyogenes; assay: Antibacterial ([…] CN10) activity compared to trimethoprim.; type: functional; method in brief: as §1
[12] = tested on: Staphylococcus aureus; assay: Antibacterial (Staphylococcus aureus CN491) activity compared to trimethoprim.; type: functional; method in brief: as §1
[13] = tested on: Clostridium perfringens; assay: Ratio of antibacterial (Clostridium perfringens) activities compared to that of trimethoprim and metronidazole; type: functional
[14] = tested on: Fusobacterium nucleatum; assay: Ratio of antibacterial (Fusobacterium nucleatum) activities compared to that of trimethoprim and metronidazole; type: functional
[15] = tested on: Phocaeicola vulgatus; assay: Ratio of antibacterial (Bacteroides vulgatus) activities compared to that of trimethoprim and metronidazole; type: functional
[16] = Antibacterial (Salmonella typhi CN512) activity compared to trimethoprim.; type: functional, salmonella typhosa
[17] = tested on: Pasteurella multocida; assay: Antibacterial (Pasteurella multocides ATCC 6587) activity compared to trimethoprim.; type: functional; method in brief: as §1
[18] = tested on: Salmonella; assay: Ratio of antibacterial (Salmonella typhi CN512) activities of compound and trimethoprim; type: functional, salmonella typhosa
[19] = tested on: Proteus vulgaris; assay: Ratio of antibacterial (Proteus vulgaris CN329) activities of compound and trimethoprim; type: functional; method in brief: as §1
[20] = tested on: Streptococcus pyogenes; assay: Ratio of antibacterial (Streptococcus pyogenes CN10) activities of compound and trimethoprim
[21] = tested on: Escherichia coli; assay: Ratio of antibacterial (Escherichia coli CN314) activities of compound and trimethoprim; type: functional
[22] = tested on: Shigella dysenteriae; assay: Ratio of antibacterial (Shigella dysentariae CN513) activities of compound and trimethoprim; type: functional
[23] = tested on: Klebsiella aerogenes; assay: Ratio of antibacterial (Enterobacter aerogenes, 2201/86) activities of compound and trimethoprim; type: functional; method in brief: as §1
[24] = tested on: Klebsiella pneumoniae; assay: Ratio of antibacterial (Klebsiella pneumoniae CN3632) activities of compound and trimethoprim; type: functional; method in brief: as §1
[25] = target: T2, Dihydrofolate reductase (Escherichia coli, UniProt P0ABQ4); assay: In vitro inhibition of dihydrofolate reductase of Escherichia coli; settings: read-out: I50
T2 sequence (P0ABQ4 whole entry): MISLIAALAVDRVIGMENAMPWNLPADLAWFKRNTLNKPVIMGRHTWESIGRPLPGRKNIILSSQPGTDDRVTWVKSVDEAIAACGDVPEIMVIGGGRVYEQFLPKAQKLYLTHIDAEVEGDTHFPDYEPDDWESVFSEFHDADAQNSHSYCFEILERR
Method in brief: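 The E. coli DHFR assay contained 1 nM enzyme, with the lower limit for I50 arbitrarily set at 2 nM. I50 was estimated from plots of % inhibition of steady-state velocity vs log inhibitor concentration.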

[26] = tested on: Staphylococcus aureus; assay: Ratio of antibacterial (Staphylococcus aureus CN491) activities of compound and trimethoprim; type: functional; method in brief: as §1
[27] = Half-life in dogs Plasma; type: ADME, organism-based, Canis lupus familiaris; settings: dog
Method in brief: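 Two fasted (18 h) male beagles received 5 mg/kg […] (free base), co-dosed with 5 mg/kg trimethoprim in propylene glycol. Jugular plasma was sampled from 0.17 to 24 h. Drug was extracted, separated by TLC and read by fluorescence densitometry. t1/2 came from least-squares linear regression of the postabsorption segment of the plasma curve.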

Compound	MIC [1] [µg/mL]	MIC [2] [µg/mL]	IC50 [3] [µM]	MIC [4] [µg/mL]	MIC [5] [µg/mL]	MIC [6] [µg/mL]	MIC [7] [µg/mL]	MIC [8] [µg/mL]	MIC [9] [µg/mL]	MIC [10] [µg/mL]	MIC [11] [µg/mL]	MIC [12] [µg/mL]	MIC [13] [µg/mL]	MIC [14] [µg/mL]	MIC [15] [µg/mL]	MIC [16] [µg/mL]	MIC [17] [µg/mL]	further results
C/C=C/c1cc(Cc2cnc(N)nc2N)cc(CCC)c1OC	> 100	100 (≈ 320 µM)	24	2 (≈ 6.4 µM)	12.5	> 5	100 (≈ 320 µM)	0.4	26 (≈ 83.2 µM)	100 (≈ 320 µM)	0.1 (≈ 0.32 µM)	1 (≈ 3.2 µM)	12.5	0.8	0.4	20 (≈ 64 µM)	20 (≈ 64 µM)	–
C=CCc1cc(Cc2cnc(N)nc2N)ccc1O	50 (≈ 195 µM)	10 (≈ 39 µM)	94.5	5 (≈ 19.5 µM)	25	20 (≈ 78 µM)	10 (≈ 39 µM)	–	16 (≈ 62.4 µM)	20 (≈ 78 µM)	2 (≈ 7.8 µM)	10 (≈ 39 µM)	> 25	0.8	–	100 (≈ 390 µM)	10 (≈ 39 µM)	–
COc1cc(Cc2cnc(N)nc2N)cc(CC(C)O)c1O (stereo not drawn)	30 (≈ 98.6 µM)	3 (≈ 9.86 µM)	36	3 (≈ 9.86 µM)	–	> 10	3 (≈ 9.86 µM)	–	4 (≈ 13.1 µM)	10 (≈ 32.9 µM)	3 (≈ 9.86 µM)	3 (≈ 9.86 µM)	–	–	–	10 (≈ 32.9 µM)	3 (≈ 9.86 µM)	–
C=CCOc1ccc(Cc2cnc(N)nc2N)cc1CC=C	> 50	> 100	11	> 100	> 25	> 10	500 (≈ 1690 µM)	–	72 (≈ 243 µM)	> 100	2 (≈ 6.75 µM)	10 (≈ 33.7 µM)	> 25	0.8	–	1000 (≈ 3370 µM)	500 (≈ 1690 µM)	–
Cc1cc(Cc2cnc(N)nc2N)cc2c1OC(C)(C)C2	–	–	37	–	–	–	–	–	–	–	–	–	–	–	–	–	–	MIC [18]: 10 µg/mL; MIC [19]: 10 µg/mL; MIC [20]: 3 µg/mL; MIC [21]: 10 µg/mL; MIC [22]: 10 µg/mL; MIC [23]: 30 µg/mL; MIC [24]: 10 µg/mL; IC50 [25]: 0.055 µM; MIC [26]: 3 µg/mL
C=CCOc1cc(Cc2cnc(N)nc2N)cc(OC)c1OC	10 (≈ 31.6 µM)	10 (≈ 31.6 µM)	150	3 (≈ 9.48 µM)	> 25	3 (≈ 9.48 µM)	10 (≈ 31.6 µM)	12.5	–	10 (≈ 31.6 µM)	0.3 (≈ 0.948 µM)	0.3 (≈ 0.948 µM)	> 25	0.8	6.2	10 (≈ 31.6 µM)	10 (≈ 31.6 µM)	–
CCOc1cc(Cc2cnc(N)nc2N)cc(OC)c1OC	1 (≈ 3.29 µM)	1 (≈ 3.29 µM)	140	1 (≈ 3.29 µM)	–	3 (≈ 9.86 µM)	1 (≈ 3.29 µM)	–	2.6 (≈ 8.54 µM)	1 (≈ 3.29 µM)	0.3 (≈ 0.986 µM)	0.3 (≈ 0.986 µM)	–	–	–	1 (≈ 3.29 µM)	1 (≈ 3.29 µM)	half-life [27]: 3.13 h
CCCOc1cc(Cc2cnc(N)nc2N)cc(OC)c1OC	3 (≈ 9.42 µM)	3 (≈ 9.42 µM)	94.5	3 (≈ 9.42 µM)	–	3 (≈ 9.42 µM)	10 (≈ 31.4 µM)	–	6 (≈ 18.8 µM)	10 (≈ 31.4 µM)	0.3 (≈ 0.942 µM)	0.3 (≈ 0.942 µM)	–	–	–	10 (≈ 31.4 µM)	3 (≈ 9.42 µM)	–
C/C=C/c1cc(Cc2cnc(N)nc2N)cc(OC)c1OC	3 (≈ 9.99 µM)	10 (≈ 33.3 µM)	57	3 (≈ 9.99 µM)	> 25	1 (≈ 3.33 µM)	10 (≈ 33.3 µM)	1.6	6 (≈ 20 µM)	10 (≈ 33.3 µM)	0.1 (≈ 0.333 µM)	0.1 (≈ 0.333 µM)	> 25	0.8	0.8	3 (≈ 9.99 µM)	10 (≈ 33.3 µM)	half-life [27]: 2.25 h
